ChEMBL document CHEMBL4118202, “Chiral analogues of (+)-cyclazosin as potent α1B-adrenoceptor selective antagonist” (Bioorg Med Chem, 2018)

How the values were obtained:
[1] = target: T1, Alpha-1B adrenergic receptor (Rattus norvegicus, UniProt P15823); assay: Antagonist activity at alpha1B adrenergic receptor in Wistar rat spleen assessed as inhibition of phenylephrine-induced contraction incubated for 30 mins in presence of beta-adrenoceptor blocker propranolol hydrochloride; assay type: functional; conditions: read-out: pA2 (converted)
T1 sequence (P15823 whole entry): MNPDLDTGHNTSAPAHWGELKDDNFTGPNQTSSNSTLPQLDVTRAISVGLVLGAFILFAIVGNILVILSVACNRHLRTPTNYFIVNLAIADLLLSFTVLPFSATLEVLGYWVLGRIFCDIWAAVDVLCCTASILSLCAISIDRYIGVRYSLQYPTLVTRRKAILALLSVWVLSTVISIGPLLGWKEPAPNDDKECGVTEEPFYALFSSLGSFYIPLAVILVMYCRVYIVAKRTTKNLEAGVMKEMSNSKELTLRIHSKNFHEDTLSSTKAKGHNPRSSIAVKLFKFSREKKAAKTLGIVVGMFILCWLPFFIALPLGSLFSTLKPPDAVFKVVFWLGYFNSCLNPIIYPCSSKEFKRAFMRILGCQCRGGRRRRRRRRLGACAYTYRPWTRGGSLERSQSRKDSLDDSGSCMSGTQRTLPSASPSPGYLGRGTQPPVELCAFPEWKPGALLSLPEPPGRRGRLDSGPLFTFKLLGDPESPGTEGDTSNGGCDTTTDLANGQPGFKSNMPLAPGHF
How it was run: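 Spleen bisected longitudinally into strips in Krebs with propranolol 4 μM, held at 1 g and equilibrated 2 h. Two isometric cumulative phenylephrine curves, each followed by 30 min washing. Third curve after 30 min vehicle or antagonist. Potency as pA2 (Schild) or pKB at one concentration (van Rossum). Responses as % of control maximum; n ≥ 4.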

[2] = target: T2, Alpha-1D adrenergic receptor (Rattus norvegicus) (UniProt P23944); assay: Antagonist activity at alpha1D adrenergic receptor in Wistar rat thoracic aorta assessed as inhibition of noradrenaline-induced contraction measured after 30 mins in presence of cocaine hydrochloride and beta-adrenoceptor blocker propranolol hydrochloride; assay type: functional
T2 sequence (whole entry): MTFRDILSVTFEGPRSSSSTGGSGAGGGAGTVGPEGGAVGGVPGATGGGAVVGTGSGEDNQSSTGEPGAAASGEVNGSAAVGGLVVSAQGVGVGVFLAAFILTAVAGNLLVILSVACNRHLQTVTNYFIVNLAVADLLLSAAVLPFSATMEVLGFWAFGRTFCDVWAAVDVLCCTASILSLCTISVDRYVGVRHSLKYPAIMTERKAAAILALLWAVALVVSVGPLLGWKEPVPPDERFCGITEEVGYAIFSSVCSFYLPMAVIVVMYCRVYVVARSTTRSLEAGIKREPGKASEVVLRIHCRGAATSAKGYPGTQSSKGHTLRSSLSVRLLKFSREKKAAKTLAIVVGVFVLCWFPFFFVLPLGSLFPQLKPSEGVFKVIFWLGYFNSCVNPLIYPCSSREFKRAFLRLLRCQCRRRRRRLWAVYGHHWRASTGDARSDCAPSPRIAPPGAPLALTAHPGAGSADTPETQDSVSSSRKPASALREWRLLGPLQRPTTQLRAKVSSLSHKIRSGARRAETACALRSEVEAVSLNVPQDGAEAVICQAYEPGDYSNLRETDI
How it was run: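 Helical thoracic aorta strips, endothelium removed (checked by loss of acetylcholine relaxation), in Krebs at 1 g, equilibrated ≥2 h. Isometric cumulative noradrenaline curves at 1 h intervals; the second served as control, the third followed 30 min antagonist.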

[3] = target: T3, Alpha-1A adrenergic receptor (Homo sapiens, UniProt P35348); assay: Binding affinity to alpha1A adrenergic receptor (unknown origin)
T3 sequence (P35348 whole entry): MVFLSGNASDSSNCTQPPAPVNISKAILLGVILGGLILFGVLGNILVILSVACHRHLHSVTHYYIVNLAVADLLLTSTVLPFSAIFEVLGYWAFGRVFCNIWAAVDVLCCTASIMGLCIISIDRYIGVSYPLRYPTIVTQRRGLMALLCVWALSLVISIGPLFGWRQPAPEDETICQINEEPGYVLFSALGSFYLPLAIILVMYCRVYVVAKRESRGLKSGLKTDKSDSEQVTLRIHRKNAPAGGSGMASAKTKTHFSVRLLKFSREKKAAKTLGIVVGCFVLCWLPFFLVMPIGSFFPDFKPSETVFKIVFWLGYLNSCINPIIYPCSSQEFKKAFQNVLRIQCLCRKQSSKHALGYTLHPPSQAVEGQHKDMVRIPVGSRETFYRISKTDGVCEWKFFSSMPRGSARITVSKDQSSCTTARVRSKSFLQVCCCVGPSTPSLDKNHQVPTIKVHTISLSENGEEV

[4] = target: T4, Alpha-1D adrenergic receptor (Homo sapiens, UniProt P25100); assay: Binding affinity to alpha1D adrenergic receptor (unknown origin)
T4 sequence (P25100 whole entry): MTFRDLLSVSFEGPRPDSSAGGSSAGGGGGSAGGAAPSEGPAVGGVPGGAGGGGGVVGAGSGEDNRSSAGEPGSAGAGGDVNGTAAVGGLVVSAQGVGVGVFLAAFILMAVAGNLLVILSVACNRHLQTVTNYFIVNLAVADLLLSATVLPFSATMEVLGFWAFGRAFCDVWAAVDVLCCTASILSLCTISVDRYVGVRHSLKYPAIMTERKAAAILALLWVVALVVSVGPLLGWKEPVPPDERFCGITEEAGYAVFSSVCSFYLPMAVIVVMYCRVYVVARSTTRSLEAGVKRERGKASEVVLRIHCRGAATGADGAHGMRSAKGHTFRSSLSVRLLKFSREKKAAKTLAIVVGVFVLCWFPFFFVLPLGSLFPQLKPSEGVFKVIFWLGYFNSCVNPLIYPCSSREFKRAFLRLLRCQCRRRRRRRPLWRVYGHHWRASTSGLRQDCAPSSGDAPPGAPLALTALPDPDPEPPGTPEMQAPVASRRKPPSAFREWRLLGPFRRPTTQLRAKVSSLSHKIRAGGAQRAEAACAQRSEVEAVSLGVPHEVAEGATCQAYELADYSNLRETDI

[5] = species on record: Homo sapiens; assay: Selectivity ratio of compound effect for alpha1B adrenergic receptor (unknown origin) to compound effect for alpha1A adrenergic receptor (unknown origin)
[6] = species on record: Homo sapiens; assay: Selectivity ratio of compound effect for alpha1D adrenergic receptor (unknown origin) to compound effect for alpha1A adrenergic receptor (unknown origin)

| Kb [1] | pKb [2] | SMILES | also measured |
| --- | --- | --- | --- |
| 191 nM |  | COc1cc2nc(N3CCN(C(=O)COc4c(OC)cccc4C(C)C)[C@H]4CCCC[C@H]43)nc(N)c2cc1OC |  |
|  | 6.22 | CCCN(CCC)c1nc(N2CCN(C(=O)c3ccco3)[C@H]3CCCC[C@H]32)nc2cc(OC)c(OC)cc12 |  |
| 0.617 nM |  | COc1cc2nc(N3CCN(C(C)=O)[C@@H]4CCCC[C@@H]43)nc(N)c2cc1OC |  |
| 1.82 nM |  | COc1cc2nc(N3CCN(C(=O)OCc4ccccc4)[C@@H]4CCCC[C@@H]43)nc(N)c2cc1OC |  |
| 3.02 nM |  | COc1cc2nc(N3CCN(C(C)=O)[C@H]4CCCC[C@H]43)nc(N)c2cc1OC |  |
|  | 7.1 | COc1cc2nc(N3CCN(C(=O)C4COc5ccccc5O4)[C@H]4CCCC[C@H]43)nc(N)c2cc1OC (single isomer, unassigned; (-)) [CYCLODOXAZOSIN] | Ki [3]: 3.39 nM; Ki [4]: 3.89 nM; Selectivity ratio [5]: 2; Selectivity ratio [6]: 1 |
